High-throughput results: PubChem, several laboratories
In the library only some 9.8% were active in any assay of this set; here they are far more common.
WT yeast gro inh – growth inhibition of WT yeast, mitochondrial fusion screen; hit rate 2.1% among 190,000; inhibition, % at 10 µM; mitochondrial fusion phenotypic screen, WT strain; AID 1362; in the data active = inhibition above about 58%; tested in S. cerevisiae
PMI act – phosphomannose isomerase (human) activation | activation factor at 20 µM | purified human PMI, coupled resazurin fluorescence, 20 min; hits give high values; 1 = vehicle control, 0 substrate-free wells | AID 1214 | P34949 | hit rate 0.005% among 190,000;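 active = activation factor of 2 or more at 20 µM, relative to plate controls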
m-calpain inh – blocks pig calpain II enzyme activity; purified calpain II, fluorogenic peptide substrate, 30 min; inhibition, % at 16 µM; hit rate 0.37% among 220,000;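 active = inhibition above about 50%, limit read from the data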
Lmaj promast – reduces viability of Leishmania major promastigotes; resazurin fluorescence viability; inhibition, % at 10 µM; hit rate 9% among 200,000; AID 1063; in the data active = inhibition above about 50%;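 note: promastigotes grown with compound for 44 hours at 28 °C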
Rad51 HR inh – Rad51 (human) homologous recombination inhibition. inhibition, % at 10 µM. hRad51 DNA strand exchange, fluorescence dequenching. hit rate 0.085% among 200,000. AID 1385. Q06609;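 active = inhibition above 40% at the single screening dose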;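 note: 0% = DMSO control wells and 100% = blanks with heterologous ssDNA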
Target sequence (Q06609 whole entry, looked up): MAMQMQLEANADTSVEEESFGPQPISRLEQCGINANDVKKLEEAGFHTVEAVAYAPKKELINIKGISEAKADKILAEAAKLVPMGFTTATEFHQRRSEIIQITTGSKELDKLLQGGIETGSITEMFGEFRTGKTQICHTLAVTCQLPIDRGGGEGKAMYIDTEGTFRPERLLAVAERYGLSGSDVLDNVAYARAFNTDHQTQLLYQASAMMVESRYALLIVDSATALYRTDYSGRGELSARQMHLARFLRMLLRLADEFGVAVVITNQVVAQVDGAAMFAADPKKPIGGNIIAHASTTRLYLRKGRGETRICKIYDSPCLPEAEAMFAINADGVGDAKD
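Test system: preformed human Rad51 ssDNA filaments. Compound dosing: single dose, 10 µM final compound. Incubation: filaments 15 min 37 °C, then compound 30 min. Technique: FRET fluorescence dequenching, excitation 485 nm, emission 520 nm. Read-out basis: percent inhibition from fluorescence, normalised to plate control and blank means. Benchmarks: plate controls and plate blanks.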
PMI act satM6P – activators of human phosphomannose isomerase at near-saturating mannose 6-phosphate; coupled PMI enzyme assay, resazurin fluorescence, 20 min; hits give high values; 1 = untreated enzyme, 0 = substrate-free blank; activation factor at 20 µM; hit rate 0.34% among 190,000;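 active = activation factor of 2 or more at 20 µM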
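Material: human phosphomannose isomerase with PGI, G6PDH, diaphorase coupling enzymes. Quantity: 15 ng/mL PMI. Medium: HEPES pH 7.4 buffer with MgCl2 and Tween-20. Reagent: Near-saturating mannose-6-phosphate, 1.0 mM. Compound: 20 µM single dose. Times: enzyme reaction with compound 20 min at room temperature. Detection: resorufin fluorescence at Ex 544/Em 590 nm.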
* hit, by the source's call; · = not tested or not shown.

SMILES	WT yeast gro inh	PMI act	m-calpain inh	Lmaj promast	Rad51 HR inh	PMI act satM6P
Cc1nc(C)c(C(=O)O)c(-c2cccs2)c1C(=O)O	·	·	6	·	17	·
COc1ccc(-n2ccnc2SCC(=O)NC2CCCC2)c(OC)c1	-9	1	5	-2	1	1.1
CC(=O)N1CCCc2cc(S(=O)(=O)N(CC(C)C)CC(C)C)ccc21	-8	1	-19	85*	-5	1
CC(NC(=S)NCc1ccc(F)cc1)C12CC3CC(CC(C3)C1)C2 (stereo not drawn)	77*	1	3	13	-121	1
COc1cc(C(=O)O/N=C(\N)c2cccc([N+](=O)[O-])c2)cc(OC)c1OC	·	·	-14	·	·	·
CC(C)CC(=O)N1CCN(Cc2ccccc2[N+](=O)[O-])CC1	-7	0.9	-17	0	6	0.9
Cc1nn(C)cc1CNCc1ccc(OCC(O)CN(C)Cc2ccccc2)cc1 (stereo not drawn)	-3	0.9	4	86*	4	0.9
O=C(NCC1CCCO1)C(c1cccs1)N(Cc1ccccc1Cl)C(=O)c1ccc(-c2ccccc2)[nH]1 (stereo not drawn)	20	0.8	-22	100*	-1	0.9
O=C1C(=O)N(c2ccc(O)cc2)C(c2ccccc2[N+](=O)[O-])/C1=C(\O)c1ccccc1 (stereo not drawn)	·	·	-17	·	3	·
CCCCC(O)(CCCC)C(=O)NN(C(=O)OCC)c1ccccc1	9	0.9	15	-2	0	1
CC(=O)Nc1ccc(OCc2nnc(-c3ccc(Cl)cc3)o2)cc1	0	1	-6	5	-8	1
O=C(N/N=C/c1nn(-c2ccccc2)cc1-c1ccc(Cl)cc1)c1ccncc1	47	0.9	-52	60*	5	1
CCOC(=O)C1=C(C)C2C3C(=O)N(c4ccccc4C)C(=O)C3C1(C)C1C(=O)N(c3ccccc3C)C(=O)C21 (stereo not drawn)	1	1	7	56*	6	0.8
CN1CCN(CCC(=O)N/N=C/c2cc([N+](=O)[O-])ccc2O)CC1	7	0.9	22	100*	-9	1.1
COc1ccc(NC(=O)C(CC(C)C)NC(=O)C2CCC(C)CC2)c(OC)c1 (stereo not drawn)	-9	0.9	-1	33	-4	0.7
OC1CCCN(Cc2ccccc2)C1 (stereo not drawn)	5	1.1	3	-2	-4	1.1
Cc1ccc(SC(=O)c2c(C)noc2-c2cc(C)on2)cc1	·	·	-4	·	15	·
O=C(CN1CCC(O)(c2cccc(F)c2)CC1)NCCc1c[nH]c2ccccc12	·	·	-25	·	8	·
C[C@@]12CCC=C[C@H]1[C@H](c1ccc(F)c(/C=C/c3ccccc3)c1)N(Cc1ccccc1)C2=O	·	·	-10	·	-4	·
O=C(CCSCc1ccccc1Cl)N1CCN(c2cccc(Cl)c2)CC1	61*	1	15	69*	-3	1
Cn1cc(Cl)c(C(=O)OCC(=O)Nc2nc(-c3ccc(Br)cc3)cs2)n1	26	1.1	18	100*	7	1.1
CCOC(=O)c1c(NC(=O)c2ccc(C)cc2)sc2c1CC(C)(C)OC2	13	1	-56	61*	-1	1
Clc1cccc(CN2CCN(Cc3nc(CCc4ccccc4)no3)CC2)c1	4	1	5	64*	2	1
CC(C)(C)C(=O)Nc1ccc(C(=O)N/N=C/c2ccccc2OC(=O)c2ccccc2)cc1	9	1	12	50	4	1
CCN(CC)CCCNC(=O)c1sc2ncn(CC(=O)Nc3ccc(C)c(Cl)c3)c(=O)c2c1C	-15	1.1	-44	11	25	0.9
SMILES	WT yeast gro inh	PMI act	m-calpain inh	Lmaj promast	Rad51 HR inh	PMI act satM6P
O=C(Oc1coc(CSc2ncccn2)cc1=O)c1cccs1	-4	1	-11	-2	5	1.1
C/C(=N/NC(=O)CNC(=O)Cc1ccccc1)c1ccco1	-15	1	1	63*	-3	1
NC(=O)NC(=O)COC(=O)c1cccc(S(=O)(=O)N2CCCCCC2)c1	·	·	-19	·	46*	·
Cc1ccc(C(C)n2cc(C(=O)NCCN3CCN(C)CC3)nn2)cc1 (stereo not drawn)	-20	0.8	9	92*	-5	0.8
COc1ccc(C)cc1S(=O)(=O)N(CC(=O)Nc1cc([N+](=O)[O-])ccc1C)c1ccc(C)c(C)c1	13	0.9	-27	99*	6	1
COc1cc(CN2CCN(c3cccc(Cl)c3)CC2)cc(OC)c1OC	8	1	22	88*	-8	1
Cc1cccc(NC(=O)CSc2ccc(-c3ccco3)nn2)c1	5	0.8	-20	19	-4	0.9
